From ChEMBL document CHEMBL1155099, “Natural products in parallel synthesis: triazole libraries of nonactic acid” (2008)
In brackets after ≈: the same amount, converted by molar mass. Activity calls are given as the source filed them. No rule for the calls is given here.

How the values were obtained:
Saccharomyces cerevisiae = assay: Antifungal activity against Saccharomyces cerevisiae at 1 mM by almar blue dye reduction assay; format: functional, organism-based
Summary of the method: (§1)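 Single-point primary screen at 1 mM using Alamar Blue dye reduction as the growth read-out.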

Bacillus anthracis = assay: Antibacterial activity against Bacillus anthracis at 1mM by almar blue dye reduction assay; format: functional, organism-based
Bacillus subtilis [1] = assay: Antibacterial activity against Bacillus subtilis by almar blue dye reduction assay; format: functional
Summary of the method: (§2)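 Compounds advanced from the 1 mM screen were tested over a dilution series, with a top concentration of 1 mM, using Alamar Blue dye reduction. MIC is the lowest concentration with no dye reduction. Where inhibition was partial with some growth at the top concentration, the value is reported as '>'.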

Staphylococcus aureus = assay: Antibacterial activity against Staphylococcus aureus at 1 mM by almar blue dye reduction assay; format: functional, organism-based; summary of the method: as §1
Escherichia coli = assay: Antibacterial activity against Escherichia coli at 1 mM by almar blue dye reduction assay; format: functional, organism-based; summary of the method: as §1
Pseudomonas aeruginosa = assay: Antibacterial activity against Pseudomonas aeruginosa at 1 mM by almar blue dye reduction assay; format: functional, organism-based; summary of the method: as §1
Candida albicans = assay: Antifungal activity against Candida albicans at 1 mM by almar blue dye reduction assay; format: functional, organism-based; summary of the method: as §1
Cryptococcus neoformans = assay: Antifungal activity against Cryptococcus neoformans at 1 mM by almar blue dye reduction assay; format: functional, organism-based; summary of the method: as §1
Bacillus cereus [2] = assay: Antibacterial activity against Bacillus cereus at 1 mM by almar blue dye reduction assay; format: functional, organism-based; summary of the method: as §1
Bacillus cereus [3] = assay: Antibacterial activity against Bacillus cereus by almar blue dye reduction assay; format: functional; summary of the method: as §2
Bacillus subtilis [4] = assay: Antibacterial activity against Bacillus subtilis at 1 mM by almar blue dye reduction assay; format: functional, organism-based; summary of the method: as §1

Structure (SMILES)	Activity (Saccharomyces cerevisiae)	Activity (Bacillus anthracis)	MIC (Bacillus subtilis [1]) [µg/mL]	Activity (Staphylococcus aureus)	Activity (Escherichia coli)	Activity (Pseudomonas aeruginosa)	Activity (Candida albicans)	Activity (Cryptococcus neoformans)	Activity (Bacillus cereus [2])	MIC (Bacillus cereus [3]) [µg/mL]	Activity (Bacillus subtilis [4])
CCN(CC)C(=O)[C@H](C)C1CCC(C[C@@H](C)n2cc(C#CCNC(=O)Nc3cccc(C)c3)nn2)O1 (single isomer, unassigned)	inactive	inactive	700 (≈ 1420 µM)	inactive	inactive	inactive	inactive	inactive	inactive		
C[C@H](C[C@@H]1CC[C@H]([C@@H](C)C(=O)N2CCN(CC3CCCO3)CC2)O1)n1cc(C#Cc2ccc(-c3ccccc3)cc2)nn1 (stereo partly drawn)	inactive	inactive	560 (≈ 963 µM)	inactive	inactive	inactive	inactive	inactive	inactive		
Cc1cccc(NC(=O)OCC#Cc2cn([C@H](C)CC3CCC([C@@H](C)C(=O)N4CCN(CC5CCCO5)CC4)O3)nn2)c1 (single isomer, unassigned)	inactive	inactive		inactive	inactive	inactive	inactive	inactive		570 (≈ 962 µM)	inactive
CCCCN(CC#Cc1cn([C@H](C)C[C@@H]2CC[C@H]([C@@H](C)C(=O)N3CCN(CC4CCCO4)CC3)O2)nn1)CCCC (stereo partly drawn)	inactive	inactive	820 (≈ 1440 µM)	inactive	inactive	inactive	inactive	inactive	inactive		
C[C@H](C[C@@H]1CC[C@H]([C@@H](C)C(=O)N2CCN(CC3CCCO3)CC2)O1)n1cc(C#Cc2ccc(C(F)(F)F)cc2)nn1 (stereo partly drawn)	inactive	inactive	820 (≈ 1430 µM)	inactive	inactive	inactive	inactive	inactive	inactive		
C[C@H](CC1CCC([C@@H](C)C(=O)N2CCN(CC3CCCO3)CC2)O1)n1cc(C#CCOC(=O)OCc2ccccc2)nn1 (single isomer, unassigned)	inactive	inactive		inactive	inactive	inactive	inactive	inactive	inactive		inactive
CC(C)NC(=O)[C@H](C)[C@H]1CC[C@@H](C[C@@H](C)n2cc(C#Cc3ccccn3)nn2)O1	inactive	inactive		inactive	inactive	inactive	inactive	inactive	inactive		inactive
CC(C)NC(=O)[C@H](C)[C@H]1CC[C@@H](C[C@@H](C)n2cc(C#CCOc3cccc(-c4ccccc4)c3)nn2)O1	inactive	inactive		inactive	inactive	inactive	inactive	inactive	inactive		inactive
COc1ccc(OCC#Cc2cn([C@H](C)C[C@@H]3CC[C@H]([C@@H](C)C(=O)N4CCCC4)O3)nn2)cc1	inactive	inactive		inactive	inactive	inactive	inactive	inactive	inactive		inactive
CCC(=O)OCC#Cc1cn([C@H](C)CC2CCC([C@@H](C)C(=O)N(CC)CC)O2)nn1 (single isomer, unassigned)	inactive	inactive		inactive	inactive	inactive	inactive	inactive	inactive		inactive
C[C@H](C[C@@H]1CC[C@H]([C@@H](C)C(=O)N2CCN(CC3CCCO3)CC2)O1)n1cc(C#CCN(C)C)nn1 (stereo partly drawn)	inactive	inactive		inactive	inactive	inactive	inactive	inactive	inactive		inactive
CC(C)NC(=O)[C@H](C)[C@H]1CC[C@@H](C[C@@H](C)n2cc(C#CCN3CCOCC3)nn2)O1	inactive	inactive		inactive	inactive	inactive	inactive	inactive	inactive		inactive
CCCCCC#Cc1cn([C@H](C)C[C@@H]2CC[C@H]([C@@H](C)C(=O)N(CC)CC)O2)nn1	inactive	inactive		inactive	inactive	inactive	inactive	inactive	inactive		inactive
CC(C)NC(=O)[C@H](C)[C@H]1CC[C@@H](C[C@@H](C)n2cc(C#Cc3ccccc3)nn2)O1	inactive	inactive		inactive	inactive	inactive	inactive	inactive	inactive		inactive
C[C@H](CC1CCC([C@@H](C)C(=O)N2CCCC2)O1)n1cc(C#CCNC(=O)OCc2ccccc2)nn1 (single isomer, unassigned)	inactive	inactive		inactive	inactive	inactive	inactive	inactive	inactive		inactive
CCN(CC)C(=O)[C@H](C)[C@H]1CC[C@@H](C[C@@H](C)n2cc(C#Cc3ccc(-c4ccccc4)cc3)nn2)O1	inactive	inactive		inactive	inactive	inactive	inactive	inactive	inactive		inactive
CCN(CC)C(=O)[C@H](C)[C@H]1CC[C@@H](C[C@@H](C)n2cc(C#Cc3ccc(OC)cc3)nn2)O1	inactive	inactive		inactive	inactive	inactive	inactive	inactive	inactive		inactive
CCC(=O)OCC#Cc1cn([C@H](C)CC2CCC([C@@H](C)C(=O)N3CCCC3)O2)nn1 (single isomer, unassigned)	inactive	inactive		inactive	inactive	inactive	inactive	inactive	inactive		inactive
Cc1cccc(NC(=O)OCC#Cc2cn([C@H](C)CC3CCC([C@@H](C)C(=O)NC(C)C)O3)nn2)c1 (single isomer, unassigned)	inactive	inactive		inactive	inactive	inactive	inactive	inactive	inactive		inactive
C[C@H](C[C@@H]1CC[C@H]([C@@H](C)C(=O)N2CCCC2)O1)n1cc(C#CCOc2ccc(Br)cc2)nn1	inactive	inactive		inactive	inactive	inactive	inactive	inactive	inactive		inactive
CCN(CC)C(=O)[C@H](C)[C@H]1CC[C@@H](C[C@@H](C)n2cc(C#CCOc3ccc(C(F)(F)F)cc3)nn2)O1	inactive	inactive		inactive	inactive	inactive	inactive	inactive	inactive		inactive
CCOC(=O)C#Cc1cn([C@H](C)CC2CCC([C@@H](C)C(=O)N(C)Cc3ccccc3)O2)nn1 (single isomer, unassigned)	inactive	inactive		inactive	inactive	inactive	inactive	inactive	inactive		inactive
